Results: PMC8891099 (Clinical Pharmacokinetics, 2021)
Values after ≈ are worked out from the molar mass of the structure shown.

Legend:
[1] = system: patients with CKD and T2D; conditions: corresponding to sustained eGFR decrease ≥ 57%, under finerenone treatment ref 3; cited from earlier work
[2] = Population pharmacokinetic model of finerenone in FIDELIO-DKD; assay type: in vivo, human
Procedure, shortened: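 Nonlinear mixed-effects model of sparse plasma levels after oral 10 or 20 mg once daily. Sampling was a month-4 trough plus post-dose samples at any time on yearly visits. Structure: two compartments with equal volumes, transit-compartment absorption and first-order elimination, starting from a phase IIb model. Covariate search used single addition and forward inclusion at p 0.01 and backward deletion at p 0.001.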

[3] = system: patients with CKD and T2D; assay: Parametric time-to-event exposure-response; assay type: in vivo; conditions: Homo sapiens, read-out: EC50 (half-maximal drug effect concentration)
Procedure, shortened: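 Parametric time-to-event model (Weibull hazard) for the first composite kidney event, with exposure-response as an Emax function driven by central-compartment concentration. Input was individual concentration-time profiles from post-hoc PK estimates, actual dosing history and covariates; typical PK parameters were used for subjects lacking them. Delay and Hill coefficient were tested. Checked by visual predictive checks with observed dropout.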

[4] = system: patients with CKD and T2D; assay: FIDELIO-DKD phase III study, kidney outcome events; assay type: in vivo, human; conditions: finerenone group, 504 of 2833 patients, median follow-up of 2.6 years
[5] = covariate parameter, population PK model
[6] = inter-individual variability, population PK model
[7] = population PK model estimate, FIDELIO-DKD patients

CCOc1ncc(C)c2c1[C@H](c1ccc(C#N)cc1OC)C(C(N)=O)=C(C)N2 [finerenone]
reduction of secondary endpoint doubling of serum creatinine [1]: 32% | Effect for Korean subjects on Vc/F [2, 5]: 1.29 | Effect of body weight on Vc/F [2, 5]: 0.501 | Absorption lag time ([2]; fixed in population PK model): 0.215 (fixed) h | Ratio Vp/F and Vc/F ([2]; fixed in population PK model): 1 (fixed) | Relative bioavailaility ([2]; fixed in population PK model): 1 (fixed) | Covariance CL/F × Vc/F [2, 6]: 0.0442 | ω^2 Vc/F [2, 6]: 0.104 | dose linearity of pharmacokinetics ([2]; over the investigated dose range (10 and 20 mg once daily)): dose linear | Inter-individual variability of CL/F expressed as CV ([2]; population PK model): ^aShrinkage was 26.6%, variability expressed as CV: 31.8% | Inter-individual variability of Vc/F expressed as CV ([2]; population PK model): ^bShrinkage was 47.8%, variability expressed as CV: 33.0% | CL/F [2, 7]: 29.9 L/h | Q/F [2, 7]: 0.335 L/h | Vc/F [2, 7]: 113 L | Ka ([2]; population PK model estimate, FIDELIO-DKD patients, oral 10 or 20 mg once daily): 22.5 h⁻¹ | σ^2 ([2]; residual error, population PK model): 0.313 | EC50 [3]: 0.166 ng/mL (≈ 0.439 nM) | patients with a kidney event contributing to the composite endpoint [4]: 17.8%
